In ChEMBL document CHEMBL4038278, “Structural modifications of diarylpyrimidines (DAPYs) as HIV-1 NNRTIs: Synthesis, anti-HIV activities and SAR” (Bioorg Med Chem, 2017) one finds CC50, EC50 and selectivity ratio data, which are given here for 35 molecules.

Series [1] in a line: Cytotoxicity against human MT4 cells assessed as reduction in cell viability after 5 days by MTT assay. Type of series: cell-based. The essentials:
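Mock-infected exponentially growing MT-4 cells (6 x 10^5 cells/mL) given serial 5-fold compound dilutions in triplicate wells in parallel with the infected series. Viability measured by MTT after 5 days, absorbance at 540/690 nm, median of three wells. […] Mean of at least three independent experiments.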
On the technique in general: Formazan colour is commonly taken as a measure of viable cells.

For series [2], the system named is Human immunodeficiency virus 2. Briefly: Antiviral activity against HIV-2 ROD infected in human MT4 cells assessed as protection against virus induced cytopathic effect measured at 5 days post infection by MTT assay. Type of series: functional, cell-based. The settings on record: Human immunodeficiency virus 2, ISOLATE ROD, MT4, 120 h. The essentials:
(§1)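 MT-4 cells spun down (5 min, 220 g), resuspended at 6 x 10^5 cells/mL and infected with 100-300 CCID50 virus. Serial 5-fold compound dilutions added at infection, triplicate wells. After 5 days, viability read by MTT reduction at 540 and 690 nm using the median of three wells. […] Mean of at least three independent experiments.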
Background: Damage to the host cells serves as the signal in cytopathic effect assays.

Series [3] in a line: Selectivity index, ratio of CC50 for human MT4 cells to EC50 for HIV-1 3B wild type reverse transcriptase infected in human MT4 cells. Type of series: toxicity, cell-based. Conditions: read-out: Ratio CC50/EC50. The essentials: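 SI calculated as CC50 in mock-infected MT-4 cells divided by EC50 against HIV-1 IIIB. Both values come from the same 5-day MTT run, with infected and mock-infected triplicate series tested in parallel.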

Series [4] is described as follows: Inhibition of HIV-1 3B wild type reverse transcriptase infected in human MT4 cells assessed as protection against virus-induced cytopathic effect measured at 5 days post infection by MTT assay. It is filed as cell-based. The settings on record: Human immunodeficiency virus 1, 3B, MT4, 120 h. The essentials: as §1

Bounds are passed on as bounds.

A word on the CC50: it is the concentration giving 50% cytotoxicity. The EC50 is the midpoint of the concentration-response curve. As for `N#Cc1ccc(Nc2nccc(OCc3ccccc3)n2)cc1`, the CC50 at 120 h in series [1] came to 13 µM. Besides, the results for the EC50 in series [2] and in series [4] were greater than 13 µM and 0.022 µM, respectively. The selectivity ratio in series [3] turned out to be 591.
The matching figures for `N#Cc1ccc(Nc2nccc(OCc3ccc4ccccc4c3)n2)cc1`: 212 µM, greater than 212 µM, 0.17 µM and 1250.
The corresponding values for `CN(C)c1ccnc(Nc2ccc(C#N)cc2)n1` are 34 µM, greater than 34 µM, greater than 34 µM and less than 1.
Take `N#Cc1ccc(Nc2nccc(OCc3cccc(Br)c3)n2)cc1`: the 50% cytotoxic concentration (CC50) at 120 h in series [1] stood at 221 µM. Besides, the EC50 was greater than 221 µM in series [2] and 0.048 µM in series [4]. For the same molecule, in series [3], the selectivity ratio came to 4600.
The corresponding values for `N#Cc1ccc(Nc2nccc(OCc3cccc(F)c3)n2)cc1` are 105 µM, greater than 105 µM, 0.014 µM and 7500.
In the case of `COc1ccccc1COc1ccnc(Nc2ccc(C#N)cc2)n1`, the CC50 at 120 h in series [1] is 8.9 µM. Also, the EC50 in series [2] is greater than 8.9 µM; in series [4] it was 0.027 µM. Besides, the selectivity ratio in series [3] came out at 356.
The corresponding values for `N#Cc1ccc(Nc2nccc(OCc3cccc(C#N)c3)n2)cc1` are 4.1 µM, greater than 4.1 µM, 0.18 µM and 23.
In the case of `N#Cc1ccc(Nc2nccc(OCc3ccccc3C#N)n2)cc1`, the CC50 at 120 h in series [1] stood at 113 µM. Moreover, the EC50 in series [2] was greater than 113 µM; in series [4] it was 0.014 µM. Also, in series [3], the selectivity ratio was 8070.
On to `N#Cc1ccc(Nc2nccc(OCc3ccccc3C(F)(F)F)n2)cc1`, for which, in series [1], the half-maximal cytotoxic concentration (CC50) at 120 h was found to be 173 µM. The values for the EC50 in series [2] and in series [4] were greater than 173 µM and 1.7 µM, respectively. In series [3], the selectivity ratio was 102.
For `N#Cc1ccc(Nc2nccc(OCc3ccccc3F)n2)cc1`, in series [1], the 50% cytotoxic concentration (CC50) at 120 h was 151 µM. The results for the EC50 in series [2] and in series [4] were greater than 151 µM and 0.0058 µM, respectively. Moreover, the selectivity ratio in series [3] came out at 26000.
The corresponding values for `Cc1cc(C)nc(Sc2ccnc(Nc3ccc(C#N)cc3)n2)n1` are 224 µM, greater than 224 µM, 27 µM and 8.
The corresponding values for `N#Cc1ccc(Nc2nccc(OCc3cccc(C(F)(F)F)c3)n2)cc1` are 118 µM, greater than 118 µM, 0.61 µM and 193.
As to `N#Cc1ccc(Nc2nccc(OCc3cccc(Cl)c3)n2)cc1`, the CC50 at 120 h in series [1] came out at 153 µM. Also, the EC50 in series [2] was greater than 153 µM; in series [4], 0.049 µM. Moreover, the selectivity ratio in series [3] came out at 3120.
Consider `Cc1cccc(COc2ccnc(Nc3ccc(C#N)cc3)n2)c1`, for which the 50% cytotoxic concentration (CC50) at 120 h in series [1] was determined as 30 µM. In addition, the half-maximal effective concentration (EC50) is greater than 30 µM in series [2] and 0.0088 µM in series [4]. In addition, the selectivity ratio in series [3] was determined as 3410.
The corresponding values for `N#Cc1ccc(Nc2nccc(OCc3cc(F)ccc3Br)n2)cc1` are 190 µM, greater than 190 µM, 0.039 µM and 4870.
The matching figures for `N#Cc1ccc(Nc2nccc(OCc3ccccc3Br)n2)cc1`: 130 µM, greater than 130 µM, 0.036 µM and 3610.
The matching figures for `N#Cc1ccc(Nc2nccc(OCc3ccc(F)cc3)n2)cc1`: 81 µM, greater than 81 µM, 0.92 µM and 88.
With `COc1cccc(COc2ccnc(Nc3ccc(C#N)cc3)n2)c1`, the cytotoxic concentration (CC50) at 120 h in series [1] was found to be 118 µM. In addition, the 50% effective concentration (EC50) in series [2] is greater than 118 µM; in series [4], 0.025 µM. The selectivity ratio in series [3] stood at 4720.
The matching figures for `N#Cc1ccc(Nc2nccc(OCc3cccc4ccccc34)n2)cc1`: 7.7 µM, greater than 7.7 µM, 0.015 µM and 513.
As for `N#Cc1ccc(Nc2nccc(OCc3ccc(Br)cc3F)n2)cc1`, the CC50 at 120 h in series [1] was 141 µM. Also, the half-maximal effective concentration (EC50) is greater than 141 µM in series [2] and 0.22 µM in series [4]. Besides, in series [3], the selectivity ratio stood at 641.
The corresponding values for `N#Cc1ccc(Nc2nccc(OCc3cccnc3)n2)cc1` are 6.4 µM, greater than 6.4 µM, 0.77 µM and 8.
The matching figures for `N#Cc1ccc(Nc2nccc(OCc3ccc(Br)cc3)n2)cc1`: 16 µM, greater than 16 µM, 4.7 µM and 3.4.
With `N#Cc1ccc(Nc2nccc(OCc3ccccc3Cl)n2)cc1`, in series [1], the CC50 at 120 h turned out to be 146 µM. For the same molecule, the values for the EC50 in series [2] and in series [4] were greater than 146 µM and 0.034 µM, respectively. In addition, the selectivity ratio in series [3] came to 4420.
The corresponding values for `Cc1ccc(COc2ccnc(Nc3ccc(C#N)cc3)n2)cc1` are 81 µM, greater than 81 µM, 0.16 µM and 495.
`N#Cc1ccc(COc2ccnc(Nc3ccc(C#N)cc3)n2)cc1`: in series [1], the CC50 at 120 h is 209 µM. Besides, the results for the half-maximal effective concentration (EC50) in series [2] and in series [4] were greater than 209 µM and 1.4 µM, respectively. Besides, the selectivity ratio in series [3] was determined as 149.
The matching figures for `COc1cc(COc2ccnc(Nc3ccc(C#N)cc3)n2)cc(OC)c1`: 44.2 µM, greater than 44 µM, 0.0089 µM and 4940.
The corresponding values for `N#Cc1ccc(Nc2nccc(NCc3ccccn3)n2)cc1` are 8.5 µM, greater than 8.5 µM, 0.0076 µM and 1120.
`N#Cc1ccc(Nc2nccc(OCc3ccc(Cl)cc3)n2)cc1`: in series [1], the 50% cytotoxic concentration (CC50) at 120 h stood at 156 µM. The EC50 was greater than 156 µM in series [2] and 0.84 µM in series [4]. The selectivity ratio in series [3] came to 186.
The corresponding values for `Cc1ccccc1COc1ccnc(Nc2ccc(C#N)cc2)n1` are 12 µM, greater than 12 µM, 0.16 µM and 75.
On to `COc1ccc(COc2ccnc(Nc3ccc(C#N)cc3)n2)cc1`, for which the CC50 at 120 h in series [1] came to 102 µM. In addition, the EC50 is greater than 102 µM in series [2] and 1 µM in series [4]. In addition, the selectivity ratio in series [3] amounted to 102.
Regarding `CC(C)Nc1cccnc1N1CCN(C(=O)c2cc3cc(NS(C)(=O)=O)ccc3[nH]2)CC1` [DELAVIRDINE], the cytotoxic concentration (CC50) at 120 h in series [1] was 23 µM. Also, the half-maximal effective concentration (EC50) in series [4] amounted to 0.037 µM.
Consider `O=C1Nc2ccc(Cl)cc2[C@@](C#CC2CC2)(C(F)(F)F)O1` [EFAVIRENZ], for which, in series [4], the EC50 is 0.0073 µM.
On to `Cc1cc(C#N)cc(C)c1Oc1nc(Nc2ccc(C#N)cc2)nc(N)c1Br` [ETRAVIRINE], for which, in series [1], the half-maximal cytotoxic concentration (CC50) at 120 h is 1.9 µM. Moreover, the EC50 in series [4] worked out at 0.0042 µM.
The corresponding values for `Cc1ccnc2c1NC(=O)c1cccnc1N2C1CC1` [NEVIRAPINE] are greater than 15 µM and 0.21 µM.
Consider `Cc1cn([C@H]2C[C@H](N=[N+]=[N-])[C@@H](CO)O2)c(=O)[nH]c1=O` [ZIDOVUDINE], for which the EC50 in series [4] was determined as 0.011 µM.
